Reference: ChEMBL document CHEMBL4340521, “Subtle modifications to a thieno[2,3-d]pyrimidine scaffold yield negative allosteric modulators and agonists of the dopamine D2 receptor” (Eur J Med Chem, 2019)
The source made the active and inactive calls. No cut-off for these calls is given here.

How the values were obtained:
D(2) dopamine receptor [1] = target: T1, D(2) dopamine receptor (Homo sapiens, UniProt P14416); experiment: Negative allosteric modulation of recombinant human D2L receptor expressed in Flp-In CHO cells assessed as inhibition of dopamine-induced reduction in forskolin stimulated cAMP accumulation by measuring equilibrium dissociation constant up to 100 uM preincubated for 30 mins followed by forskolin stimulation and measured after 30 mins by BRET assay; format: functional, cell-based
T1 sequence (P14416 whole entry): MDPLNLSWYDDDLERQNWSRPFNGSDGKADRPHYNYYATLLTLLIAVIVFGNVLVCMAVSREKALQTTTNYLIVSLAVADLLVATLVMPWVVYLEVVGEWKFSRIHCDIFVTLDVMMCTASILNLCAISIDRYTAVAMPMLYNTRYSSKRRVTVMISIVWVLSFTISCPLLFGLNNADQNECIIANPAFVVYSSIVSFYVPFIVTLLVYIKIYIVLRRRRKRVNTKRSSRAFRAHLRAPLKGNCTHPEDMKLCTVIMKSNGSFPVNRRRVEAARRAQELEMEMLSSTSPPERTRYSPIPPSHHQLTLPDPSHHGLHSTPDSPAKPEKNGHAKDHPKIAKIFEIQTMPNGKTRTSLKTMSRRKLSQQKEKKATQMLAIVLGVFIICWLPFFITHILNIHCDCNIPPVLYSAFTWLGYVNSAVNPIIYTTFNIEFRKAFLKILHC

D(2) dopamine receptor [2] = target: T1, D(2) dopamine receptor; experiment: Negative allosteric modulation of recombinant human D2L receptor expressed in Flp-In CHO cells assessed as inhibition of dopamine-induced reduction in forskolin stimulated cAMP accumulation by measuring intrinsic efficacy of the modulator preincubated for 30 mins followed by forskolin stimulation and measured after 30 mins by BRET assay; format: functional, cell-based
CHO [3] = experiment: Modulation of dopamine-induced forskolin stimulated cAMP accumilation in hamster FlpIn CHO cells assessed as BRET signal at 100 uM preincubated for 30 mins followed by forskolin stimulation and measured after 30 mins by BRET assay relative to control; format: cell-based, Cricetinae; conditions: Cricetulus griseus, 0.5 h, read-out: Activity
Outline: (§1)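 Wild-type FlpIn CHO cells lacking D2R, transfected with CAMYEL cAMP BRET biosensor. Compounds at 1-100 μM plus dopamine 10 μM added 30 min before stimulation, with or without 10 μM forskolin (final). Coelenterazine-h 5 μM final. BRET ratio 535/475 nm read 30 min after stimulation.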

D(2) dopamine receptor [4] = target: T1, D(2) dopamine receptor; experiment: Negative allosteric modulation of recombinant human D2L receptor expressed in Flp-In CHO cells assessed as inhibition of dopamine-induced reduction in forskolin stimulated cAMP accumulation by measuring modulation of dopamine efficacy preincubated for 30 mins followed by forskolin stimulation and measured after 30 mins by BRET assay; format: functional, cell-based
D(2) dopamine receptor [5] = target: T1, D(2) dopamine receptor; experiment: Negative allosteric modulation of recombinant human D2L receptor expressed in Flp-In CHO cells assessed as inhibition of dopamine-induced reduction in forskolin stimulated cAMP accumulation by measuring equilibrium dissociation constant preincubated for 30 mins followed by forskolin stimulation and measured after 30 mins by BRET assay; format: functional, cell-based
D(2) dopamine receptor [6] = target: T1, D(2) dopamine receptor; experiment: Negative allosteric modulation of recombinant human D2L receptor expressed in Flp-In CHO cells assessed as inhibition of dopamine-induced reduction in forskolin stimulated cAMP accumulation by measuring net cooperativity factor preincubated for 30 mins followed by forskolin stimulation and measured after 30 mins by BRET assay; format: functional, cell-based
CHO [7] = experiment: Modulation of dopamine-induced forskolin stimulated cAMP accumilation in hamster FlpIn CHO cells assessed as BRET signal preincubated for 30 mins followed by forskolin stimulation and measured after 30 mins by BRET assay relative to control; format: cell-based; conditions: cricetinae, 0.5 h; outline: as §1
D(2) dopamine receptor [8] = target: T1, D(2) dopamine receptor; experiment: Competitive antagonist activity at recombinant human D2L receptor expressed in Flp-In CHO cells assessed as inhibition of dopamine-induced reduction in forskolin stimulated cAMP accumulation preincubated for 30 mins followed by forskolin stimulation and measured after 30 mins by BRET assay; format: functional, cell-based; conditions: read-out: pA2 (converted)

Activity (D(2) dopamine receptor [1])	log(activity) (D(2) dopamine receptor [2])	log(activity) (D(2) dopamine receptor [4])	Kb (D(2) dopamine receptor [5]) [µM]	pKb (D(2) dopamine receptor [5])	Activity index (D(2) dopamine receptor [6])	log(activity) (D(2) dopamine receptor [6])	Efficacy (D(2) dopamine receptor [4])	Activity (CHO [7])	Intrinsic activity (D(2) dopamine receptor [2])	Structure (SMILES)	activity at 100 µM (CHO [3]) [%]	Kb (D(2) dopamine receptor [8]) [µM]
	0	-0.76	4.23	5.37			0.17			c1nc(N2CCCC2)c2c3c(sc2n1)CCCC3		
inactive										Cc1sc2ncnc(NC3CC3)c2c1C		
	0	0	59.3	4.23				Dose-dependent effect		c1nc(N2CCCCC2)c2c3c(sc2n1)CCCC3	26	
	0	0	92.5	4.03	0.91	-0.04				CC(C)(C)Nc1ncnc2sc3c(c12)CCCC3		
	0	-1.22	0.91	6.04			0.06			c1nc(NC2CCC2)c2c3c(sc2n1)CCCCC3		
	-0.06	-0.54	1.19	5.92			0.29		0.86	c1nc(NCC2CC2)c2c3c(sc2n1)CCCC3		
	0	0		3.99	0.57	-0.25				c1nc(NC2CCC2)c2c3c(sc2n1)CCC3		
		-0.9	2.88	5.54			0.13			Cc1sc2ncnc(NC3CCC3)c2c1C		
	0	-0.58	3.98	5.4			0.26			c1nc(NC2CCC2)c2c3c(sc2n1)CCCCCC3		
	0	-1	0.53	6.27			0.1			c1nc(NC2CC2)c2c3c(sc2n1)CCCCCC3		
inactive										c1nc(NC2CCCCC2)c2c3c(sc2n1)CCCC3		
	0	-0.85	0.74	6.13			0.14			CCN(CC)c1ncnc2sc3c(c12)CCC3		
	-0.13	-0.55	6.01	5.22			0.28		0.75	c1nc(NC2CC2)c2c3c(sc2n1)CCC3		
	0	-1.48	0.88	6.05			0.03			c1nc(NC2CC2)c2c3c(sc2n1)CCCC3		
	-0.72	-0.65	0.57	6.25			0.22		0.19	c1nc(NC2CCC2)c2c3c(sc2n1)CCCC3		
inactive										c1ccc(Nc2ncnc3sc4c(c23)CCCC4)cc1		
	0	-3		5.72		-3				CCN(CC)c1ncnc2sc3c(c12)CCCC3		
inactive										CCN(CC)c1ncnc2sc3c(c12)CCCCC3		
	0	-1.3	2.96	5.53			0.05			c1nc(NC2CC2)c2c3c(sc2n1)CCCCC3		
	0	-1.04	11.6	4.93			0.09			c1nc(NC2CC2)c2c(C3CCCCC3)csc2n1		

Continued, compound first:

Structure (SMILES)	Activity (D(2) dopamine receptor [1])	log(activity) (D(2) dopamine receptor [2])	log(activity) (D(2) dopamine receptor [4])	Kb (D(2) dopamine receptor [5]) [µM]	pKb (D(2) dopamine receptor [5])	Activity index (D(2) dopamine receptor [6])	log(activity) (D(2) dopamine receptor [6])	Efficacy (D(2) dopamine receptor [4])	Activity (CHO [7])	Intrinsic activity (D(2) dopamine receptor [2])	activity at 100 µM (CHO [3]) [%]	Kb (D(2) dopamine receptor [8]) [µM]
c1nc(NC2CC2)c2cc(C3CCCCC3)sc2n1	inactive											
CCN(CC)c1ncnc2sc3c(c12)CCCCCC3		0	-3	14.5	4.84						28	
CCN(CC)c1ncnc2sc(C)c(C)c12		0	0	19.5	4.71	0.24	-0.61					
c1nc(N2CCOCC2)c2c3c(sc2n1)CCCC3		0	0		3.9	1.66	-0.22					
CCN(CC)c1ncnc2sc(-c3ccccc3)cc12		0	-3	0.9	6.04							
c1nc(NC2CCC2)c2c(C3CCCCC3)csc2n1		0	-1.55	2.92	5.53			0.03				
CCN(CC)c1ncnc2sccc12		0	-0.89		5.31			0.13				
CCN(CC)c1ncnc2scc(-c3ccccc3)c12		-3	0	60	4.22	0.27	-0.57					
c1ccc(-c2csc3ncnc(NC4CC4)c23)cc1		-3	0	1.93	5.72	0.32	-0.47					
c1nc(NC2CC2)c2ccsc2n1		-3	0	21.4	4.67	0.22	-0.65					
c1nc(NC2CCC2)c2cc(C3CCCCC3)sc2n1	inactive											
c1ccc(-c2cc3c(NC4CC4)ncnc3s2)cc1		-0.22	-0.37	6.35	5.92			0.43		0.6		
c1ccc(-c2csc3ncnc(NC4CCC4)c23)cc1		-3	0		3.89	0.39	-0.41					
c1nc(NC2CCC2)c2ccsc2n1		0	0	7.38	5.13	0.48	-0.32					
c1ccc(-c2cc3c(NC4CCC4)ncnc3s2)cc1		0	0	4.5	5.35	0.28	-0.55					
CCN(CC)c1ncnc2scc(C3CCCCC3)c12	inactive											
CCN(CC)c1ncnc2sc(C3CCCCC3)cc12	inactive											
c1nc(N2CCNCC2)c2c3c(sc2n1)CCCC3		-3	0	20	4.7							21.4
